Our source for the EC50 and SI values is ChEMBL document CHEMBL1128679, “Molecular similarity from atomic electrostatic multipole comparisons. Application to anti-HIV drugs” (J Med Chem, 1995).

One test has as its system AIK-T4. The test can be described thus: Ability to prevent HIV-1 induced T4 cell killing and HIV-1 replication. The format is functional, cell-based. Conditions: Homo sapiens.
The nature of test [1]: Similarity index (SI) value of the compound. The format is functional. In a few lines:
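Computed by comparing atomic electrostatic multipoles at the atomic centres of the molecule pair. Molecule B is rotated and translated against the other by quasi-Newton minimization, using numerical first and second derivatives, with the Hessian updated after every move of B. R is replaced by R + 10^-4 to avoid division by zero. The procedure is repeated to obtain E_B.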

Turning to `COc1cc(-c2ccc(/N=N/c3ccc4c(S(=O)(=O)O)cc(S(=O)(=O)O)c(N)c4c3O)c(OC)c2)ccc1/N=N/c1ccc2c(S(=O)(=O)O)cc(S(=O)(=O)O)c(N)c2c1O` [CHICAGO SKY BLUE SODIUM], in the test on AIK-T4, it took 4.8 µM to reach a half-maximal effect (EC50). The SI in test [1] is 0.4.

As for `O=S(=O)(O)c1cc(/N=N/c2cc(S(=O)(=O)O)c3cccnc3c2O)ccc1/C=C/c1ccc(/N=N/c2cc(S(=O)(=O)O)c3cccnc3c2O)cc1S(=O)(=O)O`, the EC50 (commonly the concentration that produces a half-maximal response) in the test with AIK-T4 was found to be 1.3 µM. For the same compound, the SI in test [1] came to 0.

For the compound `Nc1cc(N)c(/N=N/c2ccc(/C=C/c3ccc(/N=N/c4c(N)cc(N)cc4C(=O)O)cc3S(=O)(=O)O)c(S(=O)(=O)O)c2)c(C(=O)O)c1`, the EC50 with AIK-T4 was 31 µM. Also, the SI in test [1] worked out at 0.69.

In the test with AIK-T4, `COc1cc(-c2ccc(/N=N/c3ccc4c(S(=O)(=O)O)ccc(S(=O)(=O)O)c4c3N)c(OC)c2)ccc1/N=N/c1ccc2c(S(=O)(=O)O)ccc(S(=O)(=O)O)c2c1N` had an EC50 of 13.8 µM. This compound showed an SI in test [1] of 0.5.

The compound `O=S(=O)(O)c1cc(/N=N/c2ccc3cccnc3c2O)ccc1/C=C/c1ccc(/N=N/c2ccc3cccnc3c2O)cc1S(=O)(=O)O` returned an EC50 with AIK-T4 of 6.4 µM. The compound further came in with an SI in test [1] of 0.45.

`Nc1c(S(=O)(=O)O)cc2cc(S(=O)(=O)O)ccc2c1/N=N/c1ccc(/C=C/c2ccc(/N=N/c3c(N)c(S(=O)(=O)O)cc4cc(S(=O)(=O)O)ccc34)cc2S(=O)(=O)O)c(S(=O)(=O)O)c1`: in the test on AIK-T4, the EC50 is 2.9 µM. Besides, the SI in test [1] stood at 0.31.

In the test with AIK-T4, `O=C(O)c1cc(O)cc(O)c1/N=N/c1ccc(/C=C/c2ccc(/N=N/c3c(O)cc(O)cc3C(=O)O)cc2S(=O)(=O)O)c(S(=O)(=O)O)c1` yielded an EC50 of 1.4 µM. In test [1], this compound showed an SI of 0.16.
